# Compound activity from PubChem.
# CHO parental Ca: counter-screen: ATP calcium response change in parental CHO cells; parental CHO-K1, ATP-induced calcium, Fluo-8 fluorescence; inhibition, % at 5.6 µM; hit rate 0.63% among 330,000; AID 463079;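 active means inhibition above that plate's mean sample inhibition plus 3 SD, cut at about 26% in these data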;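 further: 0% = ATP-challenged DMSO wells and 100% = DMSO wells without ATP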
#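 test system = CHO parental line | reagent = ATP stimulus | measured by = intracellular calcium via Fluo-8 no-wash fluorescent dye | control set = ATP and no-ATP DMSO wells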
# OX1R antag-1: blocks the human orexin 1 receptor; O43613; CHO/OX1R cells, Fluo-8 calcium fluorescence, orexin A; inhibition, % at 5 µM; hit rate 0.43% among 330,000;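 active means inhibition above its plate's threshold, mean inhibition of all tested compounds on the plate plus 3 SD, cut at about 37% in these data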;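 further: 0% = orexin A challenge wells and 100% = SB-334867-A antagonist wells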
# GPR7 antag: blocks human GPR7 receptor signaling. GPR7-expressing cells, fluorescence antagonist assay. inhibition, % at 4.4 µM. hit rate 1.1% among 290,000. AID 1861; in the data active means inhibition above about 16%, passing the limit was not always enough;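 further: cells stimulated with the agonist NPW; 0% = agonist with vehicle and 100% = vehicle without agonist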
# zfTRPN1 agonist: zebrafish TRPN1 (NompC) channel agonism | HEK293 zebrafish TRPN1-YFP, Fluo-8 calcium fluorescence; 100% = response to 87 µM carbachol | activation, % at 3 µM | hit rate 0.18% among 220,000 | AID 1424;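 active means activation above its plate's cutoff, the mean activation of test wells on that plate plus 3 SD, cut at about 19% in these data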;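 further: 0% = DMSO alone and 100% = 87 µM carbachol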
#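 Material: zebrafish TRPN1-YFP in HEK293 cells; Doses: single test compound dose, 3 µM nominal, 0.3% DMSO; Timing: dye loading 1 h at 37 °C, then 30 min room temperature; Technique: intracellular calcium fluorescence with Fluo-8; Benchmarks: high carbachol 87 µM, low DMSO alone.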
# TRPML3 ag: activates the human TRPML3 channel; Q8TDD5; hit rate 0.29% among 220,000; activation, % at 3 µM; HEK293 TRPML3-YFP, Fluo-8 calcium fluorescence; 100% = the carbachol control signal; AID 1448;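 active means activation above its plate's cutoff, the mean activation of the plate's test wells plus 3 SD, cut at about 12% in these data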;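 further: 0% = DMSO only wells and 100% = carbachol wells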
# Target sequence (Q8TDD5 whole entry, looked up): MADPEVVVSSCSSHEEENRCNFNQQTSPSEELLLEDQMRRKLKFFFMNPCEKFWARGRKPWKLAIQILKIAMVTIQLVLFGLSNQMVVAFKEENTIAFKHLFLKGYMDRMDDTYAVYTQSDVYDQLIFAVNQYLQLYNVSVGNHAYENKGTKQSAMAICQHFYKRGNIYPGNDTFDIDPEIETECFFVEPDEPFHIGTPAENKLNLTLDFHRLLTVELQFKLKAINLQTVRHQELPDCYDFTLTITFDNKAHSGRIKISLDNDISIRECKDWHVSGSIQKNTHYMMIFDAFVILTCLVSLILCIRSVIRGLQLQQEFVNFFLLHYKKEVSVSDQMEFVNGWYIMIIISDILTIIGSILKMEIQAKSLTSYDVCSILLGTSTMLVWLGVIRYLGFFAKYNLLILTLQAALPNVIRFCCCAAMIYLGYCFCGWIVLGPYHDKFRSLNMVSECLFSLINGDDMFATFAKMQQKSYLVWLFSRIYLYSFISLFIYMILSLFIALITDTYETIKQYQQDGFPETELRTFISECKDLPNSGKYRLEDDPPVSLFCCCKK
#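 Material: TRPML3-YFP stable HEK293 cells | Dosing: One concentration, 3 µM nominal, 0.3% DMSO | Timing: 125 s total fluorescence read per well | Technique: Fluo-8 calcium dye fluorescence, ex 470-495, em 515-575 nm | Measure: Percent activation from peak-to-basal fluorescence ratio, scaled between DMSO and carbachol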
# OX1R antag-2: antagonists of human orexin 1 receptor (OX1R); inhibition, % at 6.6 µM; hit rate 1.8% among 330,000; AID 485270; OX1R-expressing cells, FRET antagonist read-out; in the data active means inhibition mostly above about 38%, no sharp cut-off; inactive means mostly below about 40%;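 further: 0% = agonist challenge alone and 100% = reference antagonist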
# OX1R Ca confirm: OX1R (human) antagonism, confirmed; hit rate 38% among 1,100; inhibition, % at 5 µM; shares compounds with OX1R antag-1; CHO/OX1R cells, orexin A calcium Fluo-8 fluorescence; in the data active means inhibition above about 29%;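 further: 0% = agonist challenge alone and 100% = reference antagonist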
# CHO Ca triplic: counter-screen for OX1R antagonists: effect in parental CHO cells | shares compounds with OX1R antag-1 | parental CHO-K1, ATP-induced calcium, Fluo-8 fluorescence | inhibition, % at 5.6 µM | hit rate 9.3% among 1,100 | AID 492965;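 active means inhibition above a per-plate limit, the mean inhibition of that plate's test compounds plus 3 SD, cut at about 25% in these data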;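 further: 0% = ATP challenge with DMSO and 100% = DMSO without ATP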
# An asterisk follows results filed as active; / = no result shown. In the library only some 3.2% were active in any assay of this set; here they are far more common.
SMILES,CHO parental Ca,OX1R antag-1,GPR7 antag,zfTRPN1 agonist,TRPML3 ag,OX1R antag-2,OX1R Ca confirm,CHO Ca triplic
COc1ccc(NS(=O)(=O)c2ccc(N3CCCCC3)c(N)c2)cc1,12,62*,/,/,/,16,20,65*
Cc1nn(-c2ccccc2)c2nc(N)c(C#N)c(-c3ccc(O)c(O)c3)c12,3,36,-4,/,/,9,34*,6
COc1cccc(S(=O)(=O)NCc2ccc(C(=O)Nc3cccc(Cl)c3)cc2)c1,16,45*,-9,0,0,52,-1,-1
O=C(CN1c2ccccc2S(=O)(=O)c2ccccc21)NCc1ccc(F)cc1,-6,24,13,/,/,19,3,-8
N#Cc1cc(C(=O)c2cc(Br)ccc2O)cn(Cc2ccccc2)c1=O,23,24,-15,-1,0,9,2,10
O=[N+]([O-])CC(=Nc1ccc(F)cc1)N/N=C\c1oc(O)c2ccccc12,-14,-17,-11,0,0,19,/,/
Cc1c(Cl)ccc2sc(N3CCN(C(=O)C4=COCCO4)CC3)nc12,20,4,/,/,/,36,/,/
O=[N+]([O-])c1ccc2n[nH]nc2c1,-10,-15,-12,-1,1,18,/,/
CCN(CC)CCNC(=O)C(=O)NCC1OCCN1S(=O)(=O)c1ccc(Cl)cc1 (stereo unspecified),1,2,-13,/,/,5,/,/
Cc1ccc(C(=O)N2CCC(Cc3ccccc3)CC2)cc1[N+](=O)[O-],11,28,3,-1,1,29,17,-3
CCCN1C(=O)/C(=C/c2ccc(N3CCOCC3)cc2)NC1=S,24,26,1,24*,12*,4,15,19
Cc1ccc(C)n1-c1nccc(-c2cccs2)n1,-11,-8,8,-2,0,19,/,/
CCC(NC(=O)C1C2C=CC(C2)C1C(=O)O)c1ccc(C)cc1 (stereo unspecified),-6,-19,-5,/,/,19,/,/
O=C(CN1C(=O)NC2(CCCC2)C1=O)Nc1cc(S(=O)(=O)N2CCCCC2)ccc1Cl,-13,-34,/,/,/,-3,/,/
CC(Sc1nnc2ccccn12)C(=O)NCc1ccc2c(c1)OCO2 (stereo unspecified),-13,7,2,1,0,0,/,/
CCOP(=O)(OCC)c1nc(-c2ccc(Cl)cc2Cl)oc1N1CCOCC1,-5,-9,-6,-1,0,10,/,/
O=C1c2cccc3cccc(c23)C(=O)N1c1ccc(O)cc1,2,-19,-10,/,/,14,/,/
OC(COc1cccc2ccccc12)CN1CCN(c2ccccc2Cl)CC1 (stereo unspecified),-11,-12,9,2,1,6,/,/
O=C(c1sc2cc(F)ccc2c1Cl)N1CCN(c2ccccc2)CC1,-16,-25,2,1,0,30,/,/
O=C1N[C@@H](c2ccccc2)COC(=O)[C@@H](Cc2ccc(F)cc2)C/C=C\C[C@@H]1CC(=O)N(CCO)Cc1ccccc1,11,58,/,/,/,20,63*,2
COc1ccc(CN(C)C(=O)c2cnc(C)cn2)c(OC)c1OC,-13,-2,-16,/,/,7,/,/
CCN1C(=O)/C(=C/C=C2\N(CC)c3cc(S(=O)(=O)N(C)C)ccc3N2c2ccccc2)SC1=S,15,30,-3,22*,6,15,72*,68*
CCCCN(C(=O)CCC(=O)Nc1cc(C)on1)C(C(=O)NC1CCCC1)c1ccc(OCC)cc1 (stereo unspecified),-16,-43,-18,/,/,15,/,/
COc1ccc(OC)c(NC(=O)c2cc3c(Cl)nc4ccccc4c3s2)c1,-21,-20,-11,2,1,24,/,/
CCOc1cccc(-c2c(C(=O)N/N=C/c3c(F)cccc3Cl)nnn2-c2nonc2N)c1,-2,34,3,/,/,17,35*,-1
O=C(C1CCCN1S(=O)(=O)c1cccc2nsnc12)N1CCCCC1 (stereo unspecified),-7,-17,-9,2,0,61,/,/
